{"data": "Assay results gathered from unrelated publications", "ALK L1196M": "ALK tyrosine kinase receptor (ALK, Homo sapiens, UniProt Q9UM73, L1196M)", "ALK": "ALK tyrosine kinase receptor (ALK, Homo sapiens, UniProt Q9UM73)", "ALK C1156Y": "ALK tyrosine kinase receptor (ALK, Homo sapiens, UniProt Q9UM73, C1156Y)", "note": "Compare with care: the assays were run in different laboratories."}
{"Compound": "COc1ccc2cc(OCC3(C(=O)O)CN(C(=O)c4ccc(F)cc4)C3)ccc2c1", "target": "ALK L1196M", "assay": "cell-free assay, competition with immobilised ligand", "setting": "1 µM", "quantity": "remaining binding", "result": "100%"}
{"Compound": "CCCS(=O)(=O)Nc1ccc(F)c(C(=O)c2c[nH]c3ncc(-c4ccc(Cl)cc4)cc23)c1F", "target": "ALK", "assay": "enzyme activity, inhibitor", "setting": "1 µM", "quantity": "inhibition", "result": "< 10%"}
{"Compound": "CN(C)c1ncnc(-c2ccc3nc(Nc4cc(CN5CCN(C(=O)CC(F)(F)F)CC5)ccn4)[nH]c3c2)c1Cl", "target": "ALK L1196M", "assay": "cell-free assay, competition with immobilised ligand", "setting": "1 µM", "quantity": "remaining binding", "result": "79%"}
{"Compound": "O=C1Nc2ccc(Cl)cc2C1=Cc1cc(Cl)c(O)c(Cl)c1", "target": "ALK", "assay": "cell-free assay", "setting": "0.5 µM", "quantity": "remaining signal", "result": "65.8%"}
{"Compound": "CNC(=O)c1cc(Oc2ccc(NC(=O)Nc3ccc(Cl)c(C(F)(F)F)c3)cc2)ccn1", "target": "ALK", "assay": "enzyme activity, inhibitor", "setting": "10 µM", "quantity": "inhibition", "result": "45%"}
{"Compound": "CC(C)(O)[C@H]1CC[C@H](Nc2ccc3ncc(-c4cccc(C(F)(F)F)c4)n3n2)CC1", "target": "ALK", "assay": "enzyme activity, inhibitor", "setting": "1 µM", "quantity": "remaining activity", "result": "57%"}
{"Compound": "CNC(=O)c1cc2c(Oc3ccc(NC(=O)C4(C(=O)Nc5ccc(F)cc5)CC4)cc3)ccnc2cc1OC", "target": "ALK", "assay": "enzyme activity, inhibitor, radiometric", "setting": "1 µM", "quantity": "inhibition", "result": "81%"}
{"Compound": "Cc1ccc(C(=O)Nc2ccc(CN3CCN(C)CC3)c(C(F)(F)F)c2)cc1C#Cc1cnc2cccnn12", "target": "ALK", "assay": "cell-free assay", "setting": "23.5 nM", "quantity": "remaining signal", "result": "81%"}
{"Compound": "CCCOc1ccc(OC)c(F)c1C(=O)c1ccc(C(=O)N[C@@H]2CNC[C@H]2NC(=O)c2ccc3[nH]ncc3c2)cc1", "target": "ALK", "assay": "enzyme activity, inhibitor", "setting": "10 µM", "quantity": "remaining activity", "result": "47%"}
{"Compound": "O=C(O)c1cc(-c2ccc(C3CCNCC3)cc2)c2ccc(-c3ccc(C(F)(F)F)cc3)cc2c1", "target": "ALK", "assay": "cell-free assay, competition with immobilised ligand", "setting": "1 µM", "quantity": "remaining binding", "result": "100%"}
{"Compound": "c1cnn2ncc(-c3ccnc(N4CCC45COC5)n3)c2c1", "target": "ALK", "assay": "binding", "setting": "1 µM", "quantity": "remaining binding", "result": "78%"}
{"Compound": "CN1CC(Oc2cnc(C#N)cc2-c2ccn3nc(NC(=O)C4CC4)cc3c2)C1", "target": "ALK", "assay": "enzyme activity, inhibitor", "setting": "1 µM", "quantity": "inhibition", "result": "0%"}
{"Compound": "O=C(NCc1ncc(C(F)(F)F)cc1Cl)c1ccc2c(c1)C1(CCS(=O)(=O)CC1)[C@@H](C1CC1)N2S(=O)(=O)c1ccc(F)cc1", "target": "ALK C1156Y", "assay": "cell-free assay, competition with immobilised ligand", "setting": "1 µM", "quantity": "remaining binding", "result": "100%"}
{"Compound": "CC/C(=N\\NC(=O)NCc1cccc(O)c1)c1ccc(O)c(C)c1O", "target": "ALK tyrosine kinase receptor (ALK, Homo sapiens, UniProt Q9UM73, F1174L)", "assay": "enzyme activity, inhibitor", "setting": "0.1 µM", "quantity": "inhibition", "result": "-0.9%"}
{"Compound": "CCN(CC)CCNC(=O)c1c(C)[nH]c(/C=C2\\C(=O)Nc3ccc(F)cc32)c1C", "target": "ALK", "assay": "enzyme activity, inhibitor", "setting": "1 µM", "quantity": "remaining activity", "result": "27%"}
{"Compound": "N[C@@H]1CCN(c2nccc(-c3cnn4ncccc34)n2)C1", "target": "ALK C1156Y", "assay": "binding", "setting": "1 µM", "quantity": "remaining binding", "result": "65%"}
{"Compound": "COc1cc(Cl)c(C(=O)N[C@@H](CN[C@H]2CC[C@@H](N)CC2)Cc2ccc(C#N)cc2)cc1-c1ccc(CN[C@H](C)c2ccc(C)cc2)o1", "target": "ALK", "assay": "enzyme activity, inhibitor", "setting": "1 µM", "quantity": "remaining activity", "result": "96%"}
{"Compound": "CCCCN(CCCC)C(=O)CN1C[C@H](c2cc(OC)c3c(c2)OCO3)[C@@H](C(=O)O)[C@@H]1CC(C)(C)CCC", "target": "ALK L1196M", "assay": "cell-free assay, competition with immobilised ligand", "setting": "1 µM", "quantity": "remaining binding", "result": "100%"}
{"Compound": "CN(CCCC(F)(F)F)c1nccc(-c2cnn3ncccc23)n1", "target": "ALK L1196M", "assay": "binding", "setting": "1 µM", "quantity": "remaining binding", "result": "100%"}
{"Compound": "Cc1sc(C(=O)NC2COC2)cc1-n1cc(NC(=O)Nc2c(F)cccc2Cl)cn1", "target": "ALK", "assay": "enzyme activity, inhibitor", "setting": "10 µM", "quantity": "remaining activity", "result": "100%"}
{"Compound": "CNC(=O)Nc1ccc2c(c1)[C@@]1(CC2)OC(=O)N(CC(=O)N(Cc2ccc(F)cc2)[C@@H](C)C(F)(F)F)C1=O", "target": "ALK", "assay": "cell-free assay, competition with immobilised ligand", "setting": "1 µM", "quantity": "remaining binding", "result": "77%"}
{"Compound": "Cc1ccc(NC(=O)c2ccc(C)c(C(F)(F)F)c2)cc1C#Cc1nn(C2CCC(O)CC2)c2ncnc(N)c12 (centres unmarked)", "target": "ALK", "assay": "cell-free assay", "setting": "10 µM", "quantity": "remaining signal", "result": "92%"}
{"Compound": "O=C(CSc1nc2nccnc2c(=O)n1CCc1ccccc1)Nc1nccs1", "target": "ALK", "assay": "enzyme activity, inhibitor", "setting": "10 µM", "quantity": "inhibition", "result": "11%"}
{"Compound": "COc1cc2ncnc(Nc3ccc(Oc4ccccc4)c(C)c3C)c2cc1OC", "target": "ALK", "assay": "enzyme activity, inhibitor", "setting": "1 µM", "quantity": "inhibition", "result": "-3%"}
{"Compound": "CN(C(=O)c1ccccc1)c1cc(N(C)c2ccc3c(c2)CCc2ccc(C(=O)NCCN4CCOCC4)cc2C3=O)ccc1F", "target": "ALK L1196M", "assay": "cell-free assay, competition with immobilised ligand", "setting": "1 µM", "quantity": "remaining binding", "result": "100%"}
{"Compound": "O=C(Nc1cnn(-c2csc(C(=O)NC3COC3)c2)c1)Nc1ccccc1Cl", "target": "ALK", "assay": "enzyme activity, inhibitor", "setting": "5 µM", "quantity": "remaining activity", "result": "101%"}
{"Compound": "Cc1[nH]c(/C=C2\\C(=O)Nc3ccc(F)cc32)c(C)c1C(=O)N[C@H]1CCN(C(=O)N(C)C)C1", "target": "ALK", "assay": "enzyme activity, inhibitor", "setting": "1 µM", "quantity": "remaining activity", "result": "73%"}
{"Compound": "Cc1cnc(NC2CCOCC2)nc1-n1cnc(C(=O)NC(CN)c2cc(F)cc(Cl)c2)c1 (centres unmarked)", "target": "ALK", "assay": "enzyme activity, inhibitor, radiometric", "setting": "1 µM", "quantity": "remaining activity", "result": "122%"}
{"Compound": "Cc1ccc(Nc2nccc(N(C)c3ccc4c(C)n(C)nc4c3)n2)cc1S(N)(=O)=O", "target": "ALK", "assay": "enzyme activity, inhibitor", "setting": "10 µM", "quantity": "inhibition", "result": "79%"}
{"Compound": "CNCc1ccc(-c2cc(-c3nc(-c4ccc(S(=O)(=O)C(C)C)cc4)cnc3N)on2)cc1", "target": "ALK", "assay": "enzyme activity, inhibitor", "setting": "2 µM", "quantity": "inhibition", "result": "4%"}
{"Compound": "CC(C)c1ccc(NC(=O)c2cccs2)c(-c2nc3ccccc3[nH]c2=O)c1", "target": "ALK", "assay": "enzyme activity, inhibitor", "setting": "1 µM", "quantity": "activity vs control", "result": "92%"}
{"Compound": "CN(C)c1ncc(F)c(-c2cnn3ncccc23)n1", "target": "ALK L1196M", "assay": "binding", "setting": "1 µM", "quantity": "remaining binding", "result": "59%"}
{"Compound": "Nc1ncnc2occ(-c3ccc(NC(=O)Nc4cc(C(F)(F)F)ccc4F)cc3)c12", "target": "ALK L1196M", "assay": "cell-free assay", "setting": "20 µM", "quantity": "remaining signal", "result": "1.8%"}
{"Compound": "Cc1nc(N2CC[C@@H](O)C2)ncc1-c1cc(C(F)(F)F)cc2[nH]ncc12", "target": "ALK", "assay": "cell-free assay, competition with immobilised ligand", "setting": "1 µM", "quantity": "remaining binding", "result": "81%"}
{"Compound": "N#CCCc1ccc2c(c1)-c1[nH]c3ccc([N+](=O)[O-])cc3c1CC(=O)N2", "target": "ALK", "assay": "cell-free assay", "setting": "0.5 µM", "quantity": "remaining signal", "result": "78.8%"}
{"Compound": "CN(c1nccc(-c2cnn3ncccc23)n1)C1CC1", "target": "ALK", "assay": "binding", "setting": "1 µM", "quantity": "remaining binding", "result": "100%"}
{"Compound": "Cc1ccc(NC(=O)c2ccc(CN3CCN(C)CC3)cc2)cc1Nc1nc(-c2cccnc2)cs1", "target": "ALK", "assay": "cell-free assay", "setting": "0.5 µM", "quantity": "remaining signal", "result": "103%"}
{"Compound": "C[C@@H]1CCN(c2nccc(-c3cnn4ncccc34)n2)C1", "target": "ALK", "assay": "binding", "setting": "1 µM", "quantity": "remaining binding", "result": "81%"}
